Source: paper PMC11310375 (EJNMMI Radiopharmacy and Chemistry, 2024)
Square brackets hold non-standard residues; d marks the D form. Peptide text beside a SMILES is read from it. * marks the point of attachment. AspCH2OCO(5-Me-thien-2-yl) = Cc1ccc(C(=O)OCC(=O)[C@H](CC(=O)O)N*)s1; Phe(F5) = N[C@@H](Cc1c(F)c(F)c(F)c(F)c1F)C(=O)O; X5 = Cc1cccc(C)c1C(=O)OCC(=O)[C@@H](CC(=O)O)N*; X4 = Cc1ccc(C(=O)OCC(=O)[C@@H](CC(=O)O)N*)s1; X2 = O=C(CCOCCOCCOCCOCCn1cc(CCCF)nn1)*; d(β3hL) = CC(C)C[C@@H](N)CC(=O)O; 3Pal = N[C@@H](Cc1cccnc1)C(=O)O; d3Pal = N[C@H](Cc1cccnc1)C(=O)O; X3 = O=C(CCCc1cn(CCF)nn1)*; X1 = O=C(Cn1cc(CCCF)nn1)*; Ahx = NCCCCCC(=O)O

Key:
caspase-3 [1] = target: T1, caspase-3 (Homo sapiens, UniProt P42574); assay: Biochemical inhibition assay, kinact/Ki with AMAC substrate; conditions: for kinact/KI: read-out: kinact/Ki C3
T1 sequence (P42574 29-175 limits assumed): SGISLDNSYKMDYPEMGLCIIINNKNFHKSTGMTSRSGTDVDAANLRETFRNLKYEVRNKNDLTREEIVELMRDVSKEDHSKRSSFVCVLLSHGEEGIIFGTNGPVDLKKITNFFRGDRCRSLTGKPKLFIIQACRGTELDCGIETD
T1 sequence (P42574 176-277 limits assumed): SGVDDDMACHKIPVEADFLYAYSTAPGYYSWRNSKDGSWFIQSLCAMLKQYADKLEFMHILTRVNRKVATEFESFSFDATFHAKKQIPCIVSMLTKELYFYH
How it was run: (§1)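 Continuous fluorogenic inactivation assay with Ac-DEVD-AMAC at 100 μM final. Final enzyme concentrations were 1 nM caspase-3 and 5 nM caspase-7. Enzyme was added to substrate plus inhibitor, and fluorescence (ex 320/em 460) was read immediately. Progress curves were fit to F = -[v₀(1-exp(-kobst))/kobs-Fmax] to give kinact and Ki.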

caspase-6 = target: T2, caspase-6 (Homo sapiens, UniProt P55212); assay: Biochemical inhibition assay, kinact/Ki with AMAC substrate; conditions: read-out: kinact/Ki C6
T2 sequence (P55212 24-179 limits assumed): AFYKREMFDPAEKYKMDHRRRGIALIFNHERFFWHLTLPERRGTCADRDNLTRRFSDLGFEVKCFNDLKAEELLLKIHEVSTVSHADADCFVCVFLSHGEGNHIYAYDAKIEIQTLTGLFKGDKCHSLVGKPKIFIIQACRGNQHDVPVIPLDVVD
T2 sequence (P55212 194-293 limits assumed): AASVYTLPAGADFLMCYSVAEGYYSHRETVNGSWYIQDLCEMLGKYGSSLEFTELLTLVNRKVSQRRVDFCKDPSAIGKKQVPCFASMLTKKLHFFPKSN
How it was run: (§2)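 Caspase-8 (25 nM), caspase-9 (100 nM) and caspase-10 (20 nM) used Ac-IETD-AMAC; caspase-9 and caspase-10 buffers also had 0.7 M sodium citrate. Caspase-6 (25 nM) used Ac-VEID-AMAC. Fluorescence (ex 320/em 460) was read immediately, and progress curves were fit for kinact and Ki.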

caspase-7 = target: T3, caspase-7 (Homo sapiens, UniProt P55210); assay: Biochemical inhibition assay, kinact/Ki with AMAC substrate; conditions: read-out: kinact/Ki C7
T3 sequence (P55210 24-198 limits assumed): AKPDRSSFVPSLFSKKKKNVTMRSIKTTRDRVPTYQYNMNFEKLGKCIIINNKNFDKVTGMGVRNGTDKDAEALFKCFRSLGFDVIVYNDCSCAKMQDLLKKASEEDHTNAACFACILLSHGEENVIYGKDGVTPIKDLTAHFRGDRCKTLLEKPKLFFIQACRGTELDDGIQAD
T3 sequence (P55210 207-303 limits assumed): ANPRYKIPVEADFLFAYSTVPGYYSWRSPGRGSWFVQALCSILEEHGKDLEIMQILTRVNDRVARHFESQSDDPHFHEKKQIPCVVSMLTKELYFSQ
How it was run: as §1

caspase-8 = caspase-8 (Homo sapiens, UniProt Q14790); assay: Biochemical inhibition assay, kinact/Ki with AMAC substrate; conditions: read-out: kinact/Ki C8
Chain of caspase-8 (Q14790 217-374 limits assumed): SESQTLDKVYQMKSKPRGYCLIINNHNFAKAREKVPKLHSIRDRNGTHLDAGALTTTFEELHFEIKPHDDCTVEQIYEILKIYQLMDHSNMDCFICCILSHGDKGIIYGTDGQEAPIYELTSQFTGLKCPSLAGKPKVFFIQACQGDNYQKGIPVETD
Chain of caspase-8 (Q14790 385-479 limits assumed): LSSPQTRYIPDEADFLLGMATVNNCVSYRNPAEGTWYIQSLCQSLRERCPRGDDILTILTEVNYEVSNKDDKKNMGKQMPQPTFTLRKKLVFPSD
How it was run: as §2

caspase-9 = target: T4, caspase-9 (Homo sapiens, UniProt P55211); assay: as above; conditions: read-out: kinact/Ki C9
T4 sequence (P55211 1-315 limits assumed): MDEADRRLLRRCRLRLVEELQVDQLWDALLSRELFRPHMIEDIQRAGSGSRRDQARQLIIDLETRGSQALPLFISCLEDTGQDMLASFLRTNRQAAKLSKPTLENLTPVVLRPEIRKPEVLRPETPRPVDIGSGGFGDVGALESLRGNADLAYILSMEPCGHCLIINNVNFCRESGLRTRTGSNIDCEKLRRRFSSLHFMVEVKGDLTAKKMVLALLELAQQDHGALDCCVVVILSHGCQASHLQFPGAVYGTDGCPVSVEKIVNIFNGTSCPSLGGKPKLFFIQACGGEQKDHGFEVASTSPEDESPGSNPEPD
T4 sequence (P55211 331-416 limits assumed): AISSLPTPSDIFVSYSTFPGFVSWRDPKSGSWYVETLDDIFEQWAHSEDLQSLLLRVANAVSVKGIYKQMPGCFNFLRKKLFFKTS
How it was run: as §2

caspase-10 = target: T5, caspase-10 (Homo sapiens, UniProt Q92851); assay: as above; conditions: read-out: kinact/Ki C10
T5 sequence (Q92851 220-415 limits assumed): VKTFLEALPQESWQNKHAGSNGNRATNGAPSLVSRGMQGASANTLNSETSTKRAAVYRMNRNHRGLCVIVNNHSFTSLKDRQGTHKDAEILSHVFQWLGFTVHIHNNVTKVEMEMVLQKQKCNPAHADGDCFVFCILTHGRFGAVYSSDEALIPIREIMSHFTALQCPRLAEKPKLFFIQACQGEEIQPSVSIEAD
T5 sequence (Q92851 416-521 limits assumed): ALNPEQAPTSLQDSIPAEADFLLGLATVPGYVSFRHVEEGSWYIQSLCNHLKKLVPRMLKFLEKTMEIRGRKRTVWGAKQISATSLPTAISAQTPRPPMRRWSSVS
How it was run: as §2

caspase-3 [2] = target: T1, caspase-3; conditions: cited from earlier work

Compound | kinact/KI (caspase-3 [1]) [M⁻¹ s⁻¹] | kinact/KI (caspase-6) [M⁻¹ s⁻¹] | kinact/KI (caspase-7) [M⁻¹ s⁻¹] | kinact/KI (caspase-8) [M⁻¹ s⁻¹] | kinact/KI (caspase-9) [M⁻¹ s⁻¹] | kinact/KI (caspase-10) [M⁻¹ s⁻¹] | inactivation rate on caspase-3 as compared to caspase-7 (caspase-3 [1]; ratio of kinact/Ki) [times] | efficiency in inactivation of caspase-3, less than Ac-DEVD-KE (caspase-3 [2]; ref Solania et al. [2019]) [times] | selectivity for caspase-3 against caspase-7 (caspase-3 [2]; ref Vickers et al. [2013]) [fold] | selectivity for caspase-3 against caspase-8 (caspase-3 [2]; ref Vickers et al. [2013]) [fold]
Cc1ccc(C(=O)OCC(=O)[C@@H](CC(=O)O)NC(=O)[C@@H](Cc2ccccc2)NC(=O)C[C@@H](CC(C)C)NC(=O)[C@@H](CC(=O)O)NC(=O)[C@@H](Cc2cccnc2)NC(=O)CCCCCNC(=O)CCCCCNC(=O)CCCc2cn(CCF)nn2)s1 [Inhibitor 1, (3R,6R,10R,13R,16R)-6-benzyl-13-(carboxymethyl)-35-(1-(2-fluoroethyl)-1H-1,2,3-triazol-4-yl)-10-isobutyl-3-(2-((5-methylthiophene-2-carbonyl)oxy)acetyl)-5,8,12,15,18,25,32-heptaoxo-16-(pyridin-3-ylmethyl)-4,7,11,14,17,24,31-heptaazapentatriacontanoic acid] ({X3-Ahx-Ahx}-[d3Pal][dD][d(β3hL)][dF]-X4) | 73500 | 200 | 200 |  |  |  |  |  |  | 
Cc1cccc(C)c1C(=O)OCC(=O)[C@@H](CC(=O)O)NC(=O)[C@@H](Cc1ccccc1)NC(=O)C[C@@H](CC(C)C)NC(=O)[C@@H](CC(=O)O)NC(=O)[C@@H](Cc1cccnc1)NC(=O)CCCCCNC(=O)CCCCCNC(=O)CCCc1cn(CCF)nn1 [Inhibitor 3, (3R,6R,10R,13R,16R)-6-benzyl-13-(carboxymethyl)-3-(2-((2,6-dimethylbenzoyl)oxy)acetyl)-35-(1-(2-fluoroethyl)-1H-1,2,3-triazol-4-yl)-10-isobutyl-5,8,12,15,18,25,32-heptaoxo-16-(pyridin-3-ylmethyl)-4,7,11,14,17,24,31-heptaazapentatriacontanoic acid] ({X3-Ahx-Ahx}-[d3Pal][dD][d(β3hL)][dF]-X5) | 206000 | 5400 | 1000 |  |  |  |  |  |  | 
Cc1ccc(C(=O)OCC(=O)[C@H](CC(=O)O)NC(=O)[C@H](Cc2ccccc2)NC(=O)[C@H](Cc2c(F)c(F)c(F)c(F)c2F)NC(=O)[C@H](CC(=O)O)NC(=O)[C@H](Cc2cccnc2)NC(=O)CNC(=O)[C@H](CCC(=O)O)NC(=O)CNC(=O)Cn2cc(CCCF)nn2)s1 [Inhibitor 4, (3S,6S,9S,12S,15S,21S)-6-benzyl-12-(carboxymethyl)-21-(2-(2-(4-(3-fluoropropyl)-1H-1,2,3-triazol-1-yl)acetamido)acetamido)-3-(2-((5-methylthiophene-2-carbonyl)oxy)acetyl)-5,8,11,14,17,20-hexaoxo-9-((perfluorophenyl)methyl)-15-(pyridin-3-ylmethyl)-4,7,10,13,16,19-hexaazatetracosanedioic acid] (X1-GEG[3Pal]D[Phe(F5)]F-{AspCH2OCO(5-Me-thien-2-yl)}) | 863000 | 200 | 71400 | 7200 | 800 | 700 |  |  |  | 
Cc1ccc(C(=O)OCC(=O)[C@H](CC(=O)O)NC(=O)[C@H](Cc2ccccc2)NC(=O)[C@H](Cc2c(F)c(F)c(F)c(F)c2F)NC(=O)[C@H](CC(=O)O)NC(=O)[C@H](Cc2cccnc2)NC(=O)CCOCCOCCOCCOCCn2cc(CCCF)nn2)s1 [Inhibitor 5, (17S,20S,23S,26S,29S)-26-benzyl-20-(carboxymethyl)-1-(4-(3-fluoropropyl)-1H-1,2,3-triazol-1-yl)-29-(2-((5-methylthiophene-2-carbonyl)oxy)acetyl)-15,18,21,24,27-pentaoxo-23-((perfluorophenyl)methyl)-17-(pyridin-3-ylmethyl)-3,6,9,12-tetraoxa-16,19,22,25,28-pentaazahentriacontan-31-oic acid] (X2-[3Pal]D[Phe(F5)]F-{AspCH2OCO(5-Me-thien-2-yl)}) | 1.25e+06 | 300 | 106000 | 13500 | 1000 | 600 |  |  |  | 
Cc1ccc(C(=O)OCC(=O)[C@H](CC(=O)O)NC(=O)[C@H](Cc2ccccc2)NC(=O)[C@H](Cc2c(F)c(F)c(F)c(F)c2F)NC(=O)[C@H](CC(=O)O)NC(=O)[C@H](Cc2cccnc2)NC(=O)CCCCCNC(=O)Cn2cc(CCCF)nn2)s1 [Inhibitor 6, (11S,14S,17S,20S,23S)-20-benzyl-14-(carboxymethyl)-1-(4-(3-fluoropropyl)-1H-1,2,3-triazol-1-yl)-23-(2-((5-methylthiophene-2-carbonyl)oxy)acetyl)-2,9,12,15,18,21-hexaoxo-17-((perfluorophenyl)methyl)-11-(pyridin-3-ylmethyl)-3,10,13,16,19,22-hexaazapentacosan-25-oic acid] ({X1-Ahx}-[3Pal]D[Phe(F5)]F-{AspCH2OCO(5-Me-thien-2-yl)}) | 851000 | 200 | 108000 | 7700 | 900 | 900 |  |  |  | 
Cc1ccc(C(=O)OCC(=O)[C@H](CC(=O)O)NC(=O)[C@H](Cc2ccccc2)NC(=O)[C@H](Cc2c(F)c(F)c(F)c(F)c2F)NC(=O)[C@H](CC(=O)O)NC(=O)[C@H](Cc2cccnc2)NC(=O)CNC(=O)CNC(=O)CNC(=O)Cn2cc(CCCF)nn2)s1 [Inhibitor 7, (13S,16S,19S,22S,25S)-22-benzyl-16-(carboxymethyl)-1-(4-(3-fluoropropyl)-1H-1,2,3-triazol-1-yl)-25-(2-((5-methylthiophene-2-carbonyl)oxy)acetyl)-2,5,8,11,14,17,20,23-octaoxo-19-((perfluorophenyl)methyl)-13-(pyridin-3-ylmethyl)-3,6,9,12,15,18,21,24-octaazaheptacosan-27-oic acid] (X1-GGG[3Pal]D[Phe(F5)]F-{AspCH2OCO(5-Me-thien-2-yl)}) | 1.62e+06 | 300 | 117000 | 15200 | 700 | 1000 | 14 |  |  | 
Cc1ccc(C(=O)OCC(=O)[C@H](CC(=O)O)NC(=O)[C@H](Cc2ccccc2)NC(=O)[C@H](Cc2c(F)c(F)c(F)c(F)c2F)NC(=O)[C@H](CC(=O)O)NC(=O)[C@H](Cc2cccnc2)NC(=O)Cn2cc(CCCF)nn2)s1 [Inhibitor 8, (4S,7S,10S,13S,16S)-13-benzyl-7-(carboxymethyl)-1-(4-(3-fluoropropyl)-1H-1,2,3-triazol-1-yl)-16-(2-((5-methylthiophene-2-carbonyl)oxy)acetyl)-2,5,8,11,14-pentaoxo-10-((perfluorophenyl)methyl)-4-(pyridin-3-ylmethyl)-3,6,9,12,15-pentaazaoctadecan-18-oic acid] (X1-[3Pal]D[Phe(F5)]F-{AspCH2OCO(5-Me-thien-2-yl)}) | 549000 |  | 61000 | 5600 | 400 | 700 |  |  |  | 
Ac-3Pal-Asp-βhLeu-Phe-Asp-KE [Ac-DW3-KE] |  |  |  |  |  |  |  | 500 | 120 | 58
